Test results as given in ChEMBL document CHEMBL4622832, “Synthesis, biological evaluation and molecular modeling study of 2-amino-3,5-disubstituted-pyrazines as Aurora kinases inhibitors” (Bioorg Med Chem, 2020).
Active and inactive are the calls of the source. The calls are words filed in the database; no cut-off is given here.

What was measured:
U-87 MG = assay: Antiproliferative activity against human U87 cells assessed as cell growth inhibition after 72 hrs by MTT assay; assay type: functional, cell-based, U-87MG ATCC
Outline: (§1)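 Cells seeded at 5 × 10^3 cells/well in medium with 10% FBS for 24 h at 37 °C, 5% CO2. Compounds diluted in culture medium to various concentrations, 72 h exposure. MTT (5 mg/mL stock in serum-free medium) for 4 h, formazan dissolved in DMSO, absorbance at 490 nm. IC50 from log plot of percent of control versus concentration; triplicate.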

HeLa [1] = assay: Antiproliferative activity against human HeLa cells assessed as cell growth inhibition after 72 hrs by MTT assay; assay type: functional, cell-based; outline: as §1
HepG2 = assay: Antiproliferative activity against human HepG2 cells assessed as cell growth inhibition after 72 hrs by MTT assay; assay type: functional, cell-based; details: HepG2, 72 h; outline: as §1
LoVo = assay: Antiproliferative activity against human LoVo cells assessed as cell growth inhibition after 72 hrs by MTT assay; assay type: functional, cell-based; outline: as §1
Aurora kinase A = biological target: T1, Aurora kinase A (Homo sapiens, UniProt O14965); assay: Inhibition of Aurora kinase A (unknown origin) incubated for 30 mins by Kinase Glo luminescent assay
T1 sequence (O14965 whole entry): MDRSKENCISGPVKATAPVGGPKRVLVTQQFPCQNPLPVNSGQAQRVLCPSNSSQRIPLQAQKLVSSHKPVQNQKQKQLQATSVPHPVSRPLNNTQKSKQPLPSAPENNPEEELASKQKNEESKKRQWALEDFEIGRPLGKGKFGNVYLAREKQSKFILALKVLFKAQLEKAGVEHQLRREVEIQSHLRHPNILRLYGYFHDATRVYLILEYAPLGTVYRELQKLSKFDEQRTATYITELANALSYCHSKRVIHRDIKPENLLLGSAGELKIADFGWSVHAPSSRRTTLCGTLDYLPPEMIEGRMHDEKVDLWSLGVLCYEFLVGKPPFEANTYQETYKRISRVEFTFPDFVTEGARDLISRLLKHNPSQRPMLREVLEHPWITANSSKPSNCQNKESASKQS

Aurora kinase B [2] = biological target: T2, Aurora kinase B (Homo sapiens, UniProt Q96GD4); assay: Inhibition of Aurora kinase B (unknown origin) incubated for 30 mins by Kinase Glo luminescent assay
T2 sequence (Q96GD4 whole entry): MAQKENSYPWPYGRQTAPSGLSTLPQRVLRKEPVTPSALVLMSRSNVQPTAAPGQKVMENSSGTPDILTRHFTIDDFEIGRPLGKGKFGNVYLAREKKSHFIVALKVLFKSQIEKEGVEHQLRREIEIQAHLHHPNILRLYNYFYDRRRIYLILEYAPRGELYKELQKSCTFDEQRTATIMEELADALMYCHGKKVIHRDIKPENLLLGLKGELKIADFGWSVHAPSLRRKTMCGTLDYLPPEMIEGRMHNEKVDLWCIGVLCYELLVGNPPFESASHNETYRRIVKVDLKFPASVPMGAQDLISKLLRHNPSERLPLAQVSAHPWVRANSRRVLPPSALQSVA

HeLa [3] = assay: Induction of cell cycle arrest in human HeLa cells assessed as accumulation in G2/M phase at 10 uM after 24 hrs by propidium iodide staining-based flow cytometric analysis (reference value: 10.5%); assay type: functional
HeLa [4] = assay: Induction of cell cycle arrest in human HeLa cells assessed as accumulation in G2/M phase at 1 uM after 24 hrs by propidium iodide staining-based flow cytometric analysis (reference value: 10.5%); assay type: functional
HeLa [5] = assay: Induction of cell cycle arrest in human HeLa cells assessed as accumulation in G2/M phase after 24 hrs by propidium iodide staining-based flow cytometric analysis; assay type: functional
HeLa [6] = assay: Induction of cell cycle arrest in human HeLa cells assessed as decrease in cyclin B1 expression level at 1 to 10 uM incubated for 24 hrs by Western blot analysis; assay type: functional, cell-based
Outline: (§2)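 HeLa cells treated 24 h at 0, 1, 5 or 10 µM. Lysates quantified by BCA; 20–30 µg protein run on 12% SDS-PAGE, transferred to PVDF. Blocked 2 h in 5% milk/TBST. Primary antibodies (1:500–1:1000) overnight at 4 °C against p-Aurora A Thr288, p-Aurora B Thr232, total Aurora A/B, cyclin B1 and cdc2. Secondary at 1:5000–1:10,000; β-actin loading control.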

[7] = biological target: T3, Aurora kinase A (Homo sapiens) (UniProt O14965); assay: Inhibition of Aurora kinase A in human HeLa cells assessed as reduction in phosphorylation at Thr288 residue incubated for 24 hrs by western blot analysis; assay type: cell-based; outline: as §2
T3 sequence (whole entry): T1 sequence (O14965 whole entry)

Aurora kinase B [8] = biological target: T2, Aurora kinase B; assay: Inhibition of Aurora kinase B in human HeLa cells assessed as reduction in phosphorylation at Thr232 residue incubated for 24 hrs by western blot analysis; assay type: cell-based; outline: as §2
HeLa [9] = assay: Induction of cell cycle arrest in human HeLa cells assessed as decrease in cdc2 expression level at 1 to 10 uM incubated for 24 hrs by Western blot analysis; assay type: functional, cell-based; outline: as §2
HeLa [10] = assay: Induction of cell cycle arrest in human HeLa cells assessed as accumulation in G2/M phase at 5 uM after 24 hrs by propidium iodide staining-based flow cytometric analysis (reference value: 10.5%); assay type: functional
Aurora kinase B [11] = biological target: T2, Aurora kinase B; assay: Inhibition of Aurora B in human B-NHL cells assessed as inhibition of histone H3 phosphorylation on Ser10 by immunoblotting analysis; assay type: cell-based

IC50 (U-87 MG)	IC50 (HeLa [1])	IC50 (HepG2)	IC50 (LoVo)	IC50 (Aurora kinase A)	IC50 (Aurora kinase B [2])	SMILES	further results
> 100 µM	38.4 µM	45.2 µM	49.2 µM	–	–	Cc1noc(C)c1-c1cnc(N)c(Sc2ccc(C(=O)Nc3ccc(Cl)cc3)cc2)n1	–
40.4 µM	26.1 µM	5.42 µM	21.6 µM	0.23 µM	0.32 µM	Cc1noc(C)c1-c1cnc(N)c(Oc2ccc(C(=O)NC3CCCCC3)cc2)n1	–
15.5 µM	2.23 µM	14.4 µM	1.92 µM	0.458 µM	0.26 µM	Cc1noc(C)c1-c1cnc(N)c(Oc2ccc(C(=O)Nc3ccc(Cl)cc3)cc2)n1	–
45.6 µM	19.2 µM	35.6 µM	9.18 µM	–	–	Cc1noc(C)c1-c1cnc(N)c(Oc2ccc(C(=O)Nc3ccc(Cl)cn3)cc2)n1	–
> 100 µM	42.1 µM	20.1 µM	43.6 µM	–	–	Cn1cc(-c2cnc(N)c(NCc3ccc(C(=O)Nc4ccc(Cl)cc4)cc3)n2)cn1	–
> 100 µM	42.7 µM	> 100 µM	> 100 µM	–	–	Cn1cc(-c2cnc(N)c(Sc3ccc(C(=O)Nc4ccc(Cl)cc4)cc3)n2)cn1	–
47.9 µM	40.8 µM	> 100 µM	26.6 µM	–	–	Cn1cc(-c2cnc(N)c(Oc3ccc(C(=O)Nc4cc(Cl)ccn4)cc3)n2)cn1	–
54.8 µM	38.2 µM	44.2 µM	48.6 µM	–	–	Cn1cc(-c2cnc(N)c(Oc3ccc(C(=O)Nc4cccc(Cl)n4)cc3)n2)cn1	–
14.5 µM	9.5 µM	12.8 µM	13.6 µM	–	–	Cc1cc(Nc2cc(N3CCN(C)CC3)nc(Sc3ccc(NC(=O)C4CC4)cc3)n2)n[nH]1 [TOZASERTIB]	Activity (HeLa [3]): 36%
44.8 µM	73 µM	66.9 µM	41.4 µM	–	–	Cn1cc(-c2cnc(N)c(Oc3ccc(C(=O)Nc4ccccc4Cl)cc3)n2)cn1	–
27.2 µM	14.1 µM	15.4 µM	10.2 µM	0.172 µM	0.36 µM	Cc1noc(C)c1-c1cnc(N)c(Oc2ccc(C(=O)N3CCOCC3)cc2)n1	–
> 100 µM	> 100 µM	> 100 µM	> 100 µM	–	–	Cc1noc(C)c1-c1cnc(N)c(NCc2ccc(C(=O)Nc3ccc(Cl)cc3)cc2)n1	–
37.6 µM	36.1 µM	21.7 µM	16.5 µM	–	–	Cn1cc(-c2cnc(N)c(Oc3ccc(C(=O)Nc4ncccc4Cl)cc3)n2)cn1	–
11.5 µM	1.34 µM	7.3 µM	1.64 µM	0.09 µM	0.152 µM	Cc1noc(C)c1-c1cnc(N)c(Oc2ccc(C(=O)Nc3cccc(Cl)c3)cc2)n1	Activity (HeLa [4]): 21%; Activity (HeLa [5]): Dose-dependent effect; Activity (HeLa [6]): Active; Activity (HeLa [3]): 34.9%; inhibition [7]: Dose-dependent effect; inhibition (Aurora kinase B [8]): Dose-dependent effect; Activity (HeLa [9]): Active; Activity (HeLa [10]): 30.1%
22.2 µM	21.5 µM	24.2 µM	6.16 µM	–	–	Cn1cc(-c2cnc(N)c(Oc3ccc(C(=O)Nc4ccc(Cl)cn4)cc3)n2)cn1	–
43.3 µM	17.8 µM	43.2 µM	> 100 µM	–	–	Cc1noc(C)c1-c1cnc(N)c(Oc2ccc(C(=O)NC3CC3)cc2)n1	–
17.7 µM	12.3 µM	11.6 µM	9.21 µM	0.22 µM	0.164 µM	Cn1cc(-c2cnc(N)c(Oc3ccc(C(=O)Nc4ccccc4)cc3)n2)cn1	–
70.8 µM	37.9 µM	> 100 µM	> 100 µM	–	–	Cc1noc(C)c1-c1cnc(N)c(Oc2ccc(C(=O)Nc3cc(Cl)ccn3)cc2)n1	–
45.6 µM	31.9 µM	27.2 µM	14.8 µM	–	–	Cc1noc(C)c1-c1cnc(N)c(Oc2ccc(C(=O)Nc3ncccc3Cl)cc2)n1	–
21.7 µM	4.46 µM	21.2 µM	24.5 µM	0.658 µM	0.272 µM	Cn1cc(-c2cnc(N)c(Oc3ccc(C(=O)Nc4cccc(Cl)c4)cc3)n2)cn1	–
60.5 µM	81.3 µM	> 100 µM	> 100 µM	–	–	Cc1noc(C)c1-c1cnc(N)c(Oc2ccc(C(=O)Nc3ccccc3Cl)cc2)n1	–
35.8 µM	3.44 µM	11.9 µM	3.08 µM	0.19 µM	0.175 µM	Cn1cc(-c2cnc(N)c(Oc3ccc(C(=O)Nc4ccc(Cl)cc4)cc3)n2)cn1	–
21.5 µM	8.03 µM	17.6 µM	7.69 µM	0.143 µM	0.189 µM	Cc1noc(C)c1-c1cnc(N)c(Oc2ccc(C(=O)N3CCN(C)CC3)cc2)n1	–
47.8 µM	32.1 µM	6.88 µM	17.5 µM	–	–	CCCNC(=O)c1ccc(Oc2nc(-c3c(C)noc3C)cnc2N)cc1	–
64.1 µM	25.5 µM	35.7 µM	39.3 µM	–	–	Cc1noc(C)c1-c1cnc(N)c(Oc2ccc(C(=O)Nc3cccc(Cl)n3)cc2)n1	–
26.6 µM	10.5 µM	11.8 µM	5.74 µM	0.22 µM	0.538 µM	Cc1noc(C)c1-c1cnc(N)c(Oc2ccc(C(=O)Nc3ccccc3)cc2)n1	–
57.6 µM	9.97 µM	12.8 µM	25.2 µM	–	–	Cc1noc(C)c1-c1cnc(N)c(Oc2ccc(C(=O)NC3CCCC3)cc2)n1	–
–	–	–	–	–	–	O=C(Nc1c[nH]nc1-c1nc2ccc(CN3CCOCC3)cc2[nH]1)NC1CC1 [AT-9283]	IC50 (Aurora kinase B [11]): 0.03 µM
